From publication PMC3494447 (British Journal of Cancer, 2012)
Where two headings read alike, the source gives them in different places.

What was measured:
[1] = Plasma pharmacokinetics of chemotherapy in absence or presence of axitinib; type: in vivo, human; settings: for Plasma pharmacokinetic parameters (Cmax, AUC, clearance, volume of distribution) in the absence or presence of axitinib: comparison in words; for clearance: CL; for Vd: Vz; for half-life: t½
[2] = system: patients with advanced solid tumours; assay: Haematologic laboratory abnormalities; type: in vivo, human; settings: All grades; Total column = both chemotherapy cohorts
[3] = system: patients with advanced solid tumours; assay: Safety: treatment-related adverse events; type: in vivo, human
Procedure, shortened: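 Adverse events were monitored throughout in every patient given ≥1 dose and graded by CTCAE version 3.0. Physical examinations were done at baseline, on days 1, 8 and 15 of each cycle and 28 days after the last dose.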

human liver microsomes = settings: in vitro, ref unpublished data; cited from earlier work
[4] = system: patients with advanced NSCLC; settings: phase II, single-agent axitinib, ref Schiller et al, 2009; cited from earlier work
advanced solid tumours = assay: Best tumour response by RECIST 1.0; type: in vivo, human
[5] = type: in vivo; settings: human, plasma, oral; for AUC(0-t): AUC0-24, Mean (%CV); for Cmax / Vd/F / half-life: Mean (%CV); for Vd/F: Vz/F; for half-life: t½
[6] = system: patients with advanced solid tumours; type: in vivo, human; settings: for Dose-limiting toxicities: first cycle; for MTD of axitinib: continuously
[7] = human, plasma, intravenous, Mean (%CV), paclitaxel (+carboplatin) + axitinib, cycle 1 day 1, n=12
[8] = human, plasma, intravenous, Mean (%CV), paclitaxel (+carboplatin) without axitinib, cycle 2 day 1, n=12
[9] = human, plasma, intravenous, Mean (%CV), gemcitabine (+cisplatin) + axitinib, cycle 1 day 1, n=17
[10] = human, plasma, intravenous, Mean (%CV), gemcitabine (+cisplatin) without axitinib, cycle 2, n=17
[11] = carboplatin (+paclitaxel) + axitinib, cycle 1 day 1, PUF, n=12
[12] = carboplatin (+paclitaxel) without axitinib, cycle 2 day 1, PUF, n=12
[13] = All grades, Total column = both chemotherapy cohorts
[14] = grade >=3, across both treatment arms
[15] = 5 mg b.i.d., axitinib 5 mg b.i.d. + gemcitabine/cisplatin, cycle 1 day 1
[16] = 5 mg b.i.d., axitinib + paclitaxel/carboplatin, cycle 1 day 1, dose-normalised to 5 mg b.i.d.
[17] = 5 mg b.i.d., axitinib alone, steady state, cohorts 1–3 pooled, dose-normalised to 5 mg b.i.d.
[18] = 5 mg, axitinib alone 5 mg b.i.d., steady state, gemcitabine/cisplatin cohort

CC(=O)O[C@H]1C(=O)[C@@]2(C)[C@H]([C@H](OC(=O)c3ccccc3)[C@]3(O)C[C@H](OC(=O)[C@H](O)[C@@H](NC(=O)c4ccccc4)c4ccccc4)C(C)=C1C3(C)C)[C@]1(OC(C)=O)CO[C@@H]1C[C@@H]2O [Paclitaxel, paclitaxel]
Plasma pharmacokinetic parameters (Cmax, AUC, clearance, volume of distribution) in the absence or presence of axitinib [1]: similar
clearance [1, 7]: 303 mL/min
clearance [1, 8]: 360 mL/min
Cmax ([1]; human, plasma, intravenous, Cmax, Mean (%CV), paclitaxel (+carboplatin) + axitinib, cycle 1 day 1, plasma, n=12): 7180 ng/mL
Vd [1, 7]: 229 L
Vd [1, 8]: 285 L
half-life [1, 7]: 8.64 h
half-life [1, 8]: 8.36 h

Nc1ccn([C@@H]2O[C@H](CO)[C@@H](O)C2(F)F)c(=O)n1 [Gemcitabine, 2′,2′-difluorodeoxycytidine]
Plasma pharmacokinetic parameters (Cmax, AUC, clearance, volume of distribution) in the absence or presence of axitinib [1]: similar
AUC(0-inf) ([1]; human, plasma, intravenous): 11700 ng·h/mL
clearance [1, 9]: 3620 mL/min
clearance [1, 10]: 3730 mL/min
Vd [1, 9]: 95.5 L
Vd [1, 10]: 91.5 L

N.N.O=C([O-])C1(C(=O)[O-])CCC1.[Pt+2] [Carboplatin, carboplatin]
CL, Mean (%CV) [1, 11]: 13.7 (31) l h^−1
Vz, Mean (%CV) [1, 11]: 44.8 (15) l
t½, Mean (%CV) [1, 11]: 2.44 (29) h
CL, Mean (%CV) [1, 12]: 12.6 (32) l h^−1
Vz, Mean (%CV) [1, 12]: 45.2 (18) l
t½, Mean (%CV) [1, 12]: 2.62 (21) h
Plasma pharmacokinetic parameters (Cmax, AUC, clearance, volume of distribution) in the absence or presence of axitinib [1]: similar

O=c1ccn([C@@H]2O[C@H](CO)[C@@H](O)C2(F)F)c(=O)[nH]1 [dFdU, 2′,2′-difluorodeoxyuridine]
Plasma pharmacokinetic parameters (Cmax, AUC, clearance, volume of distribution) in the absence or presence of axitinib [1]: similar

CNC(=O)c1ccccc1Sc1ccc2c(/C=C/c3ccccn3)n[nH]c2c1 [Axitinib, axitinib]
Anaemia, haematologic laboratory abnormality [2]: 48 (100) n (%)
Leukopenia, haematologic laboratory abnormality [2]: 46 (95.8) n (%)
Lymphopenia, haematologic laboratory abnormality [2]: 40 (83.3) n (%)
Neutropenia, haematologic laboratory abnormality [2]: 46 (95.8) n (%)
Thrombocytopenia, haematologic laboratory abnormality [2]: 43 (89.6) n (%)
Grade >=3 haemoptysis ([3]; 12 patients with squamous cell NSCLC): No grade⩾3 haemoptysis occurred
Decreased appetite, treatment-related AE [3, 13]: 7 (14.3) n (%)
Diarrhoea, treatment-related AE [3, 13]: 17 (34.7) n (%)
Dizziness, treatment-related AE [3, 13]: 5 (10.2) n (%)
Dysgeusia, treatment-related AE [3, 13]: 6 (12.2) n (%)
Dysphonia, treatment-related AE [3, 13]: 7 (14.3) n (%)
Epistaxis, treatment-related AE [3, 13]: 8 (16.3) n (%)
Fatigue, treatment-related AE [3, 13]: 14 (28.6) n (%)
Hand–foot syndrome, treatment-related AE [3, 13]: 9 (18.4) n (%)
Headache, treatment-related AE [3, 13]: 7 (14.3) n (%)
Hypertension, treatment-related AE [3, 13]: 18 (36.7) n (%)
Nausea, treatment-related AE [3, 13]: 8 (16.3) n (%)
Proteinuria, treatment-related AE [3, 13]: 10 (20.4) n (%)
Rash, treatment-related AE [3, 13]: 7 (14.3) n (%)
Anaemia reported as treatment-related AE ([3]; Grade 3/4, all patients): 2.0%
Leukopenia reported as treatment-related AE ([3]; Grade 3/4, all patients): 2.0%
Treatment-related diarrhoea ([3]; all grades, all 49 patients): 34.7%
Treatment-related fatigue ([3]; all grades, all 49 patients): 28.6%
Treatment-related hypertension ([3]; all grades, all 49 patients): 36.7%
Grade 5 treatment-related AEs ([3]; all patients): No cases
Grade >=3 haemoptysis ([3]; all patients): No cases
Patients with axitinib dose reduced ([3]; gemcitabine/cisplatin cohort): 28.6%
Patients with axitinib dosing interrupted ([3]; gemcitabine/cisplatin cohort): 66.7%
Treatment-related fatigue [3, 14]: 10.2%
Treatment-related hypertension [3, 14]: 10.2%
Patients with axitinib dose reduced ([3]; paclitaxel/carboplatin cohorts): 35.7%
Patients with axitinib dosing interrupted ([3]; paclitaxel/carboplatin cohorts): 35.7%
Enzymes mediating axitinib metabolism (human liver microsomes): primarily mediated by CYP3A4 and to a lesser extent by CYP1A2, CYP2C19 and UDP-glucuronosyltransferase 1A1
median OS [4]: 14.8 months
Objective responses, number of patients (advanced solid tumours; other tumour types): 5 n
Objective responses, number of patients (advanced solid tumours; patients with NSCLC): 5 n
Objective responses, number of patients (advanced solid tumours; patients with melanoma): 2 n
Objective responses, number of patients (advanced solid tumours; patients with ovarian cancer): 3 n
AUC(0-t) [5, 15]: 444 ng·h/mL
AUC(0-t) [5, 16]: 535 ng·h/mL
AUC(0-t) [5, 17]: 404 ng·h/mL
Cmax ([5]; 5 mg b.i.d., axitinib 5 mg b.i.d. + gemcitabine/cisplatin, cycle 1 day 1, n=20): 41.7 ng/mL
Cmax ([5]; 5 mg b.i.d., axitinib + paclitaxel/carboplatin, cycle 1 day 1, cohorts 1–3 pooled, dose-normalised to 5 mg b.i.d., n=12): 46 ng/mL
Cmax ([5]; 5 mg b.i.d., axitinib alone, steady state, cycle 1 day –1, cohorts 1–3 pooled, dose-normalised to 5 mg b.i.d., n=12): 39 ng/mL
Vd/F [5, 15]: 168 L
Vd/F [5, 16]: 133 L
Vd/F [5, 17]: 108 L
half-life [5, 15]: 2.66 h
AUC(0-t) [5, 18]: 416 ng·h/mL
Cmax ([5]; 5 mg, axitinib alone 5 mg b.i.d., steady state, gemcitabine/cisplatin cohort, n=20): 41 ng/mL
Vd/F [5, 18]: 157 L
half-life [5, 18]: 2.68 h
half-life ([5]; axitinib + paclitaxel/carboplatin, cycle 1 day 1): 2.7 h
Dose-limiting toxicities ([6]; axitinib 5 mg b.i.d. with gemcitabine/cisplatin): fatigue
Dose-limiting toxicities ([6]; cohort 1, axitinib lead-in 1 mg b.i.d., with paclitaxel/carboplatin): None
Dose-limiting toxicities ([6]; cohort 2, axitinib lead-in 3 mg b.i.d., with paclitaxel/carboplatin): None
Dose-limiting toxicities ([6]; cohort 3, axitinib 5 mg b.i.d., with paclitaxel/carboplatin): Febrile neutropenia (n=1)
Dose-limiting toxicities ([6]; cohort 3, axitinib 5 mg b.i.d., with paclitaxel/carboplatin, listed as axitinib): febrile neutropenia
MTD of axitinib ([6]; with cisplatin 80 mg m^-2 (day 1) and gemcitabine 1250 mg m^-2 (days 1 and 8)): 5 mg b.i.d.
MTD of axitinib ([6]; with paclitaxel 200 mg m^-2 and carboplatin AUC 6 mg min ml^-1): 5 mg b.i.d.
